Experimental data published in ChEMBL document CHEMBL1154369, “Betulin-derived compounds as inhibitors of alphavirus replication” (J Nat Prod, 2009).
The source made the active and inactive calls. The rule behind the calls is not given here.

Key:
[1] = Cytotoxicity against human HuH7 cells assessed as cell viability at 50 uM after 24 hrs
[2] = tested on: Semliki Forest virus; assay: Antiviral activity against SFV infected in BHK cells after 14 hrs by luciferase reporter gene assay; assay type: functional, organism-based
Outline: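 SFV-Rluc reporter virus from infectious cDNA clone; BHK-21 cells infected at low multiplicity (0.001 PFU/cell) and incubated 14 h, spanning over 2 infectious cycles. Serial dilutions of each derivative tested. Luciferase read-out as surviving virus fraction. IC50 from a sigmoidal dose-response fit; means ± SD, n = 6. 3′-Amino-3′-deoxyadenosine (20 µM) served as screen positive control.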

[3] = Cytotoxicity against human HuH7 cells assessed as cell viability at 500 uM after 24 hrs; assay type: cell-based, Huh-7; settings: read-out: Activity
Outline: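 Huh-7 human hepatocellular carcinoma cells exposed 24 h to derivative at 500 µM in an extended cytotoxicity analysis. Viability measured as intracellular ATP content and reported as surviving fraction.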

[4] = tested on: Semliki Forest virus; assay: Antiviral activity against SFV infected in BHK cells assessed as surviving virus fraction at 50 uM after 14 hrs by luciferase reporter gene assay; assay type: functional; parameters: scale not given here
[5] = tested on: Semliki Forest virus; assay: Antiviral activity against SFV infected in BHK cells assessed as decrease in surviving virus fraction at 50 uM treated during time of viral adsorption for 1 hr measured after 5 hrs by luciferase reporter gene assay; assay type: functional, organism-based
Outline: (§1)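 Time-of-addition run with SFV-Rluc at high multiplicity (5 PFU/cell) in BHK-21 cultures, covering a single replication cycle. Compound present throughout (0-5 h), only during adsorption (0-1 h), at 1-5 h, or at 2-5 h. Surviving fraction is the remaining Renilla luciferase activity, read at 5 h per legend (4.5 h in text); means ± SD, n = 4.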

[6] = tested on: Semliki Forest virus; assay: Antiviral activity against SFV infected in BHK cells assessed as decrease in surviving virus fraction at 200 uM treated during time of viral adsorption for 1 hr measured after 5 hrs by luciferase reporter gene assay; assay type: functional, organism-based; outline: as §1
[7] = tested on: Semliki Forest virus; assay: Antiviral activity against SFV infected in BHK cells assessed as decrease in surviving virus fraction at 50 uM treated 1 hr after viral adsorption measured after 5 hrs by luciferase reporter gene assay; assay type: functional, organism-based; outline: as §1
[8] = tested on: Sindbis virus; assay: Antiviral activity against Sindbis virus infected in BHK cells assessed as inhibition of RNA synthesis after 14 hrs by [3H]uridine incorporation assay; assay type: functional, organism-based
Outline: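 Sindbis virus from infectious cDNA clone grown in BHK-21 cells. Viral RNA synthesis rate measured by [3H]-uridine labeling. Serial compound dilutions from 16 pM to 50 µM. IC50 from nonlinear regression to sigmoidal dose-response curves; means ± SD, n = 4.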

[9] = tested on: Semliki Forest virus; assay: Antiviral activity against SFV infected in BHK cells assessed as decrease in surviving virus fraction at 200 uM treated 1 hr after viral adsorption measured after 5 hrs by luciferase reporter gene assay; assay type: functional, organism-based; outline: as §1
[10] = tested on: Semliki Forest virus; assay: Antiviral activity against SFV infected in BHK cells assessed as decrease in surviving virus fraction at 50 uM treated 2 hr after viral adsorption measured after 5 hrs by luciferase reporter gene assay; assay type: functional, organism-based; outline: as §1
[11] = tested on: Semliki Forest virus; assay: Antiviral activity against SFV infected in BHK cells assessed as surviving virus fraction at 50 uM after 14 hrs by luciferase reporter gene assay in presence of 50 ug/ml guanosine; assay type: functional, organism-based

Structure (SMILES) | viability at 24 h, 50 µM [1] [%] | IC50 ([2]; read-out: IC50) [µM] | IC50 ([2]; read-out: pIC50 (converted)) [µM] | viability at 24 h, 500 µM [3] [%] | Activity [4] [%] | Activity [5] | Activity [6] | Activity [7] | IC50 ([8]; read-out: IC50) [µM] | IC50 ([8]; read-out: pIC50 (converted)) [µM] | Activity [9] | Activity [10] | Activity [11]
C=C(C)[C@@H]1CC[C@]2(COC(C)=O)CC[C@]3(C)[C@H](CC[C@@H]4[C@@]5(C)CC[C@H](O)C(C)(C)[C@@H]5CC[C@]43C)[C@@H]12 | 87 | 12.1 | 12 | > 80 | 3 |  |  |  |  |  |  |  | 
CC(=O)OC[C@]12CC[C@]3(C(C)C)C1=C1[C@H](C[C@@H]4[C@@]5(C)CC[C@H](OC(C)=O)C(C)(C)[C@@H]5CC[C@@]4(C)[C@]1(C)CC2)n1c(=O)n(-c2cccc(Cl)c2)c(=O)n13 | 95 | 22.1 | 22.4 | > 80 | 1 |  |  |  |  |  |  |  | 
CCCCn1c(=O)n2n(c1=O)[C@]1(C(C)C)CC[C@]3(COC(C)=O)CC[C@]4(C)C(=C31)[C@@H]2C[C@@H]1[C@@]2(C)CC[C@H](OC(C)=O)C(C)(C)[C@@H]2CC[C@]14C | 81 | 37.9 | 38 | > 80 | 19 |  |  |  |  |  |  |  | 
CC(=O)OC[C@]12CC[C@]3(C(C)C)O[C@]13[C@H]1CC[C@@H]3[C@@]4(C)CC[C@H](OC(C)=O)C(C)(C)[C@@H]4CC[C@@]3(C)[C@]1(C)CC2 | 92 | 13.3 | 11.5 | > 80 | 16 |  |  |  |  |  |  |  | 
C=C(C)[C@@H]1CC[C@]2(COC3CCCCO3)CC[C@]3(C)[C@H](CC[C@@H]4[C@@]5(C)CC[C@H](O)C(C)(C)[C@@H]5CC[C@]43C)[C@@H]12 (stereo partly drawn) | 92 | 17.2 | 17.4 | > 80 | 11 | inactive | inactive | Active | 1.9 | 1.91 | Active | Active | Active
C=C(C)[C@@H]1CC[C@]2(COC3CCCCO3)CC[C@]3(C)[C@H](CC[C@@H]4[C@@]5(C)CC[C@H](OC(C)=O)C(C)(C)[C@@H]5CC[C@]43C)[C@@H]12 (stereo partly drawn) | 91 | 24.7 | 24.5 | > 80 | 10 |  |  |  |  |  |  |  | 
CC(=O)OC[C@]12CC[C@]3(C(C)C)C1=C1[C@H](C[C@@H]4[C@@]5(C)CC[C@H](OC(C)=O)C(C)(C)[C@@H]5CC[C@@]4(C)[C@]1(C)CC2)n1c(=O)n(Cc2ccccc2)c(=O)n13 | 101 | 35.9 | 36.3 | > 80 | 1 |  |  |  |  |  |  |  | 
C=C(C)[C@@H]1CC[C@]2(C=O)CC[C@]3(C)[C@H](CC[C@@H]4[C@@]5(C)CCC(=O)C(C)(C)[C@@H]5CC[C@]43C)[C@@H]12 [BETULONAL] | 90 | 38.3 | 38 | 52 | 8 |  |  |  |  |  |  |  | 
CC(=O)OC[C@]12CCC(C(C)C)=C1[C@H]1CC[C@@H]3[C@@]4(C)CC[C@H](OC(C)=O)C(C)(C)[C@@H]4CC[C@@]3(C)[C@]1(C)CC2 | 87 | 43.2 | 42.7 | > 80 | 15 |  |  |  |  |  |  |  | 
C=C(C)[C@@H]1CC[C@]2(COC(C)=O)CC[C@]3(C)[C@H](CC[C@@H]4[C@@]5(C)CC[C@H](OC(C)=O)C(C)(C)[C@@H]5CC[C@]43C)[C@@H]12 [BETULIN DIACETATE] | 97 | 9.1 | 9.12 |  | 21 |  |  |  |  |  |  |  | 
CC(C)[C@@H]1CC[C@]2(C(=O)O)CC[C@]3(C)[C@H](CC[C@@H]4[C@@]5(C)CCC(=O)C(C)(C)[C@@H]5CC[C@]43C)[C@@H]12 [DIHYDROBETULONIC ACID] | 102 | 30.6 | 30.2 | > 80 | 14 |  |  |  |  |  |  |  | 
CC(C)C(=O)OC[C@]12CC[C@]3(C(C)C)C1=C1[C@H](C[C@@H]4[C@@]5(C)CC[C@H](OC(=O)C(C)C)C(C)(C)[C@@H]5CC[C@@]4(C)[C@]1(C)CC2)n1c(=O)n(C)c(=O)n13 | 106 |  |  | > 80 | 24 |  |  |  |  |  |  |  | 
CCCC(=O)OC[C@]12CC[C@]3(C(C)C)C1=C1[C@H](C[C@@H]4[C@@]5(C)CC[C@H](OC(=O)CCC)C(C)(C)[C@@H]5CC[C@@]4(C)[C@]1(C)CC2)n1c(=O)n(C)c(=O)n13 | 93 | 30.1 | 30.2 |  | 18 |  |  |  |  |  |  |  | 
C=C(C)[C@@H]1CC[C@]2(C(=O)O)CC[C@]3(C)[C@H](CC[C@@H]4[C@@]5(C)CCC(=O)C(C)(C)[C@@H]5CC[C@]43C)[C@@H]12 [BETUNOLIC ACID] | 89 | 13.3 | 13.2 | > 80 | 13 |  |  |  |  |  |  |  | 
C=C(C)[C@@H]1CC[C@]2(CO)CC[C@]3(C)[C@H](CC[C@@H]4[C@@]5(C)CC[C@H](OC(C)=O)C(C)(C)[C@@H]5CC[C@]43C)[C@@H]12 | 86 | 24.2 | 24 | > 80 | 3 |  |  |  |  |  |  |  | 
C=C(C)[C@@H]1CC[C@]2(COC(C)=O)CC[C@]3(C)[C@H](CC[C@@H]4[C@@]5(C)CCC(=O)C(C)(C)[C@@H]5CC[C@]43C)[C@@H]12 | 83 | 48.5 | 47.9 | > 80 | 11 |  |  |  |  |  |  |  | 
CC(=O)OC[C@]12CC[C@]3(C(C)C)C1=C1[C@H](C[C@@H]4[C@@]5(C)CC[C@H](OC(C)=O)C(C)(C)[C@@H]5CC[C@@]4(C)[C@]1(C)CC2)n1c(=O)n(-c2cccc([N+](=O)[O-])c2)c(=O)n13 | 108 | 22.9 | 22.9 | > 80 | 3 |  |  |  |  |  |  |  | 
C=C(C)[C@@H]1CC[C@]2(CO)CC[C@]3(C)[C@H](CC[C@@H]4[C@@]5(C)CC[C@H](O)C(C)(C)[C@@H]5CC[C@]43C)[C@@H]12 [BETULIN] | 83 | 45.5 | 45.7 | > 80 | 7 |  |  |  |  |  |  |  | 
C=C(C)[C@@H]1CC[C@]2(COC(C)=O)CC[C@]3(C)[C@H](CC[C@@H]4[C@@]5(C)CC=CC(C)(C)[C@@H]5CC[C@]43C)[C@@H]12 | 95 |  |  |  | 98 |  |  |  |  |  |  |  | 
CCC(=O)OC[C@]12CC[C@]3(C(C)C)C1=C1[C@H](C[C@@H]4[C@@]5(C)CC[C@H](OC(=O)CC)C(C)(C)[C@@H]5CC[C@@]4(C)[C@]1(C)CC2)n1c(=O)n(C)c(=O)n13 | 75 |  |  |  | 21 |  |  |  |  |  |  |  | 
